Laboratory results reported in ChEMBL document CHEMBL1154735, “A strategy to minimize reactive metabolite formation: discovery of (S)-4-(1-cyclopropyl-2-methoxyethyl)-6-[6-(difluoromethoxy)-2,5-dimethylpyridin-3-ylamino]-5-oxo-4,5-dihydropyrazine-2-carbonitrile as a potent, orally bioavailable corticotropin-releasing factor-1 receptor antagonist” (J Med Chem, 2009).
≈ marks a conversion by molar mass, not a printed value.

Legend:
[1] = AUC in Beagle dog at 2 mg/kg, po dosed as […] after 0.25 to 24 hrs by LC/MS/MS analysis; assay type: ADME, organism-based, Canis lupus familiaris; design: time upper 24 hr, time lower 0.25 hr, dose 2 mg/kg, route oral; conditions: in vivo
[2] = Drug metabolism in bile duct cannulated Sprague-Dawley rat assessed as unchanged parent drug remaining in bile at 20 mg/kg, po after 24 hrs by HPLC/UV/MS analysis; assay type: ADME, organism-based; design: dose 20 mg/kg, route oral; conditions: read-out: Activity
Summary of the method: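 Male Sprague–Dawley bile duct cannulated rats (n = 3) dosed orally at 20 mg/kg in PEG/ethanol 90:10; vehicle-dosed controls (n = 3). Bile and urine pooled over 0–24 h, acetonitrile-precipitated and profiled by HPLC/UV/MS (Hydro-RP column, PDA 200–550 nm, positive-ion full and data-dependent scans).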

Rattus norvegicus [3] = assay: Total plasma concentration in Sprague-Dawley rat at 1 mg/kg, po after 1 to 3 hrs by LC/MS/MS analysis; assay type: ADME, organism-based; design: dose 1 mg/kg, route oral; conditions: in vivo
[4] = Oral bioavailability in Beagle dog at 2 mg/kg dosed as aqueous suspension of 1% polysorbate 80 in 0.5% methylcellulose after 0.25 to 24 hrs by LC/MS/MS analysis; assay type: ADME, organism-based, Canis lupus familiaris; conditions: in vivo
[5] = Cmax in Sprague-Dawley rat at 10 mg/kg, po dosed as aqueous suspension of Labrafil M 1944CS/DMAC/polysorbate 80, 85:10:5 (v/v) after 2 to 4 hrs by LC/MS/MS analysis; assay type: ADME, organism-based; design: dose 10 mg/kg, route oral; conditions: in vivo
[6] = Aqueous solubility at pH 6.5; assay type: physicochemical
Rattus norvegicus [7] = assay: Ex vivo receptor occupancy of CRF1 receptor in Sprague-Dawley rat brain parietal assessed as inhibition of [125I]sauvagine binding at 1.8 mg/kg, po after 90 mins by autoradiography; assay type: functional; conditions: 1.5 h
[8] = Aqueous solubility at pH 1; assay type: physicochemical
[9] = Volume of distribution at steady state in Sprague-Dawley rat at 2 mg/kg, iv after 0.17 to 24 hrs by LC/MS/MS analysis; assay type: ADME, organism-based; design: dose 2 mg/kg, route intravenous; conditions: in vivo, read-out: Vdss
Summary of the method: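 Sprague–Dawley rats (n = 3) dosed 2 mg/kg iv in PEG:ethanol 90:10 (v/v) at 1 mL/kg. Plasma stored at –20 °C and quantified by LC/MS/MS after acetonitrile precipitation with internal standard.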

Rattus norvegicus [10] = assay: Ex vivo receptor occupancy of CRF1 receptor in po dosed Sprague-Dawley rat brain parietal assessed as inhibition of [125I]sauvagine binding after 90 mins by autoradiography; assay type: functional, organism-based
Rattus norvegicus [11] = assay: Total plasma concentration in Sprague-Dawley rat at 1.8 mg/kg, po after 1 to 3 hrs by LC/MS/MS analysis; assay type: ADME, organism-based; design: dose 1.8 mg/kg, route oral; conditions: in vivo
[12] = Metabolic stability in NADPH-fortified human liver microsomes assessed as parent compound remaining at 10 uM after 30 mins by HPLC/UV/MS analysis; assay type: ADME, Microsome; conditions: read-out: Stability
Summary of the method: (§1)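 Pooled rat or human liver microsomes 1 mg/mL, 10 μM substrate, 100 mM potassium phosphate pH 7.4, 37 °C, started with NADPH-regenerating system (1.3 mM NADP+, 3.3 mM glucose-6-phosphate, 3.3 mM MgCl2, 0.5 U/mL G6PDH); GSH 5 mM in trapping runs. Sampled 0 and 30 min, acetonitrile quench; abundance as UV peak area (330–340 nm) fraction of all drug-related components by HPLC/UV/MS.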

Rattus norvegicus [13] = assay: Anxiolytic activity in Sprague-Dawley rat assessed as decrease in exit latency at 1 mg/kg, po after 60 mins by defensive withdrawal test relative to control; assay type: functional; design: scale not given: the % may be the effect or the level left
Summary of the method: (§2)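 Rats placed in a darkened chamber within an open illuminated field; time to emerge measured 60 min after oral dosing (0.56–3 mg/kg), n = 8; percent decrease in exit latency versus vehicle-treated animals, p < 0.05 significance.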

[14] = Volume of distribution at steady state in Beagle dog at 2 mg/kg, iv after 0.17 to 24 hrs by LC/MS/MS analysis; assay type: ADME, organism-based, Canis lupus familiaris; design: dose 2 mg/kg, route intravenous; conditions: in vivo, read-out: Vdss
Summary of the method: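 Male beagle dogs (n = 4) given 2 mg/kg iv in propylene glycol:ethanol 90:10 (v/v), 1 mL/kg infused over 5 min at 0.2 mL/kg/min. Plasma stored at –20 °C and analysed by LC/MS/MS after acetonitrile precipitation.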

Rattus norvegicus [15] = assay: Toxicity in Sprague-Dawley rat at 20 mg/kg after 2 weeks; assay type: organism-based; design: dose 20 mg/kg; conditions: in vivo, 336 h
[16] = Clearance in Beagle dog at 2 mg/kg, iv after 0.17 to 24 hrs by LC/MS/MS analysis; assay type: ADME, organism-based, Canis lupus familiaris; design: dose 2 mg/kg, route intravenous; conditions: in vivo
Summary of the method: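 Male beagle dogs (n = 4), 2 mg/kg iv in propylene glycol:ethanol 90:10 (v/v), 1 mL/kg infused over 5 min at 0.2 mL/kg/min; femoral vein blood at 0.17–24 h; plasma frozen at –20 °C, analysed by LC/MS/MS.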

Rattus norvegicus [17] = assay: Toxicity in Sprague-Dawley rat at 175 mg/kg after 2 weeks; assay type: organism-based; design: dose 175 mg/kg; conditions: in vivo, 336 h
Liver microsomes [18] = assay: Metabolic stability in NADPH-fortified rat liver microsomes assessed as pyrazinone oxidation metabolite formation at 10 uM after 30 mins by HPLC/UV/MS analysis; assay type: ADME, Microsome; conditions: 0.5 h; summary of the method: as §1
[19] = Cmax in Beagle dog at 2 mg/kg, po dosed as aqueous suspension of 1% polysorbate 80 in 0.5% methylcellulose after 2 to 4 hrs by LC/MS/MS analysis; assay type: ADME, organism-based, Canis lupus familiaris; design: dose 2 mg/kg, route oral; conditions: in vivo
[20] = Metabolic stability in rat liver microsomes assessed as compound remaining at 3 uM after 10 mins by HPLC/UV/MS analysis; assay type: ADME, Microsome; conditions: read-out: Stability
Summary of the method: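 Pooled human or rat liver microsomes (1 mg/mL protein) with 3 μM compound and 1.3 mM NADPH in 100 mM sodium phosphate pH 7.4 at 37 °C; final 0.015% DMSO, 0.985% acetonitrile; stopped at 0 and 10 min, percent remaining by LC/MS/MS.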

[21] = Oral bioavailability in Sprague-Dawley rat at 10 mg/kg dosed as aqueous suspension of 1% polysorbate 80 in 0.5% methylcellulose after 0.25 to 24 hrs by LC/MS/MS analysis; assay type: ADME, organism-based; conditions: in vivo
Rattus norvegicus [22] = assay: Plasma free concentration in Sprague-Dawley rat at 1 mg/kg, po after 1 to 3 hrs by LC/MS/MS analysis; assay type: ADME, organism-based; design: dose 1 mg/kg, route oral; conditions: in vivo
Liver microsomes [23] = assay: Metabolic stability in NADPH-fortified human liver microsomes assessed as pyrazinone oxidation metabolite formation at 10 uM after 30 mins by HPLC/UV/MS analysis; assay type: ADME, Microsome; conditions: 0.5 h; summary of the method: as §1
[24] = Dissociation constant, pKa by spectrophotometric titration method; assay type: physicochemical
Summary of the method: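 Spectrophotometric titration over pH 2–11 in varying acetonitrile/water mixtures, extrapolated to 0% cosolvent.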

Rattus norvegicus [25] = assay: Anxiolytic activity in Sprague-Dawley rat assessed as decrease in exit latency at 1.8 mg/kg, po after 60 mins by defensive withdrawal test relative to control; assay type: functional; design: scale not given: the % may be the effect or the level left; summary of the method: as §2
[26] = Half life in Sprague-Dawley rat at 2 mg/kg, iv by LC/MS/MS analysis; assay type: ADME, organism-based; design: dose 2 mg/kg, route intravenous; conditions: in vivo
[27] = Oral bioavailability in Beagle dog at 3 mg/kg, po dosed as aqueous suspension of Labrafil M 1944CS/DMAC/polysorbate 80, 85:10:5 (v/v) after 0.25 to 24 hrs by LC/MS/MS analysis; assay type: ADME, organism-based, Canis lupus familiaris; conditions: in vivo
Summary of the method: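 Fasted male beagle dogs dosed orally at 1 mL/kg: 2 mg/kg as 0.2% polysorbate 80 in 0.5% methylcellulose suspension (n = 4) or 3 mg/kg in Labrafil M 1944CS/DMAC/polysorbate 80 85:10:5 (n = 2). Femoral vein blood 0.25–24 h; plasma by LC/MS/MS.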

[28] = Metabolic stability in human liver microsomes assessed as compound remaining at 3 uM after 10 mins by HPLC/UV/MS analysis; assay type: ADME, Microsome; conditions: read-out: Stability

`COC[C@H](C1CC1)n1cc(C#N)nc(Nc2cc(C)c(OC(F)F)nc2C)c1=O` showed an AUC [1] of 7.6 µM·h, a dose excreted at 24 h [2] of 3% and a concentration (Rattus norvegicus [3]) of 45 nM. It also gave a bioavailability [4] of 53%, a Cmax [5] of 1600 nM and a solubility [6] of 4 µg/mL (≈ 9.87 µM). For the same molecule, the inhibition in vivo at 1.8 mg/kg (Rattus norvegicus [7]) was 71%, the solubility [8] was 3 µg/mL (≈ 7.4 µM) and the Vd [9] was 11 L/kg. The Activity (Rattus norvegicus [10]) was “Dose-dependent effect”, the concentration (Rattus norvegicus [11]) was 83 nM and the remaining at 0.5 h, 10 µM [12] was 56%. The Activity (Rattus norvegicus [13]) was 28%, the Vd [14] was 13 L/kg and the Activity (Rattus norvegicus [15]) was “Non-toxic”. The clearance [16] was 7.3 mL/min/kg, the Activity (Rattus norvegicus [17]) was “Non-toxic” and the Activity (Liver microsomes [18]) was under 1%. The Cmax [19] was 880 nM, the remaining at 10 min, 3 µM [20] was 70% and the bioavailability [21] was 31%. For the same molecule, the “Cp(f)” value (Rattus norvegicus [22]) was 1.6 nM, the Activity (Liver microsomes [23]) was under 1% and the pKa [24] was under 2. For the same molecule, the Activity (Rattus norvegicus [25]) was 60%, the half-life [26] was 9.3 h and the bioavailability [27] was 70%. It also gave a remaining at 10 min, 3 µM [28] of 74%.
